Tests used:
[1] = biological target: T1, Tyrosyl-DNA phosphodiesterase 2 (Homo sapiens, UniProt O95551); test: Inhibition of human recombinant TPD2 activity using 5'phosphotyrosine-containing 19-mer single-stranded oligonucleotide DNA substrate by PAGE assay
T1 sequence (O95551 whole entry): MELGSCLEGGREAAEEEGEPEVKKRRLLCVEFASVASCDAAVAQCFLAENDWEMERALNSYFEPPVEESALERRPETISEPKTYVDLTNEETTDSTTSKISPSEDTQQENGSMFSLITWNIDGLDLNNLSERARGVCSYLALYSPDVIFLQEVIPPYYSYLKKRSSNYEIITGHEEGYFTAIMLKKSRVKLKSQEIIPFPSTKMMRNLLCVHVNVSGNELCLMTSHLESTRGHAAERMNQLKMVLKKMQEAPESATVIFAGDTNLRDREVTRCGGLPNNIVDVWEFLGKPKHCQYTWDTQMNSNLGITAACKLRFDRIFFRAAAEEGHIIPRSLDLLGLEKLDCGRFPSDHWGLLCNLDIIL

UACC-62 = test: Growth inhibition of human UACC62 cells by five-dose growth inhibition assay; assay type: functional
SN12C = test: Growth inhibition of human SN12C cells by five-dose growth inhibition assay; assay type: functional
OVCAR-3 = test: Growth inhibition of human OVCAR3 cells by five-dose growth inhibition assay; assay type: functional
[2] = Growth inhibition of human SF539 cells by five-dose growth inhibition assay; assay type: functional; details: SF-539
MCF7 = test: Growth inhibition of human MCF7 cells by five-dose growth inhibition assay; assay type: functional
[3] = biological target: Tyrosyl-DNA phosphodiesterase 1 (Homo sapiens, UniProt Q9NUW8); test: Inhibition of recombinant TPD1 (unknown origin) activity using 3'-phosphotyrosine-containing 5'-[32P]-labeled single-stranded DNA oligonucleotide by PAGE assay
[4] = biological target: T2, DNA topoisomerase 1 (Homo sapiens) (UniProt P11387); test: Inhibition of recombinant topoisomerase 1 (unknown origin) assessed as DNA cleavage using 3'-[32P]-labeled 117-bp DNA oligonucleotide at 1 uM by PAGE assay; design: Activity: scale not given: the % may be the effect or the level left
T2 sequence (whole entry): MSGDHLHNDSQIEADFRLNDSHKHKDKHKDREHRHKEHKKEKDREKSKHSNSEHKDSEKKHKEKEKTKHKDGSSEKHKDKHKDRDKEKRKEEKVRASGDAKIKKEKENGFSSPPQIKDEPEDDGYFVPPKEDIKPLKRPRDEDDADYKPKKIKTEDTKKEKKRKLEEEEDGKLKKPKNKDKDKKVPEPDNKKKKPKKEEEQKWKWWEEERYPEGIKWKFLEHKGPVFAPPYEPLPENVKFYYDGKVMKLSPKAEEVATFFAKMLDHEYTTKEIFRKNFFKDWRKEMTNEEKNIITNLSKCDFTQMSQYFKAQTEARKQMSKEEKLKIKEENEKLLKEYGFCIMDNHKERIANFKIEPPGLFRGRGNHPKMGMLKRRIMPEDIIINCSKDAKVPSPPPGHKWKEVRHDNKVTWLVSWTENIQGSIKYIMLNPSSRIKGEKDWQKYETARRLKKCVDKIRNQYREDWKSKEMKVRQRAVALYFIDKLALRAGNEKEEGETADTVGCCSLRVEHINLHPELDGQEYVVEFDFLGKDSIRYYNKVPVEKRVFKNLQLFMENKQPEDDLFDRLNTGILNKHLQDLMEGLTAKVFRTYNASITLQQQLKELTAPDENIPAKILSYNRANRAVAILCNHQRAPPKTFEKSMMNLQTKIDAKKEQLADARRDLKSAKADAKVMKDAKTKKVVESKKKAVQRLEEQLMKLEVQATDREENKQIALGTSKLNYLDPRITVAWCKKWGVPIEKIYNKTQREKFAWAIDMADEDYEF
Outline: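 Approx. 2 nM 3′-[³²P]-labeled double-stranded DNA incubated with recombinant Top1 and compound at 0.1, 1, 10 or 100 μM for 20 min at 25 °C. Stopped with 0.5% SDS and run on a denaturing gel. […] Run twice.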

HCT-116 = test: Growth inhibition of human HCT116 cells by five-dose growth inhibition assay; assay type: functional
[5] = Growth inhibition of human NCI60 cells assessed as cell growth at 10 uM; assay type: functional; details: read-out: Activity
Outline: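 NCI-60 single-dose screen at 10 μM across ~60 human cancer cell lines. Reported as growth percent relative to vehicle-treated control, averaged over all lines tested as a mean growth percent.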

Tyrosyl-DNA phosphodiesterase 1, sequence (Q9NUW8 whole entry): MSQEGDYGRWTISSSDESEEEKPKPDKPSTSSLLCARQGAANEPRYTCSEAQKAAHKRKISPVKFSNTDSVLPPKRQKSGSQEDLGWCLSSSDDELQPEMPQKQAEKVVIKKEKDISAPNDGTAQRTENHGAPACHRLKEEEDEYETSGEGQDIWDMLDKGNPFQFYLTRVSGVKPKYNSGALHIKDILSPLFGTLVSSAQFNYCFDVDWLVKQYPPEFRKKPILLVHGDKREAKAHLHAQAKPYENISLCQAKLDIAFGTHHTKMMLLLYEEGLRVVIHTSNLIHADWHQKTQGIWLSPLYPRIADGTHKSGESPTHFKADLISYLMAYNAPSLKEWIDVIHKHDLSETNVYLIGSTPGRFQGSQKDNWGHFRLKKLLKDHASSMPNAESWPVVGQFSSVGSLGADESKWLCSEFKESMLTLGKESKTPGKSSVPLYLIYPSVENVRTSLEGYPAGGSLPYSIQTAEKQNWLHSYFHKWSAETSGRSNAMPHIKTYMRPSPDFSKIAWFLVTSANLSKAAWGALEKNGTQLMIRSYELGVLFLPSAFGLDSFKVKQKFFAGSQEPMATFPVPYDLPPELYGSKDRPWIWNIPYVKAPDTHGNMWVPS

IC50 [1]: > 111 µM | GI50 (OVCAR-3): 5.27 µM | GI50 (MCF7): 0.331 µM | IC50 [3]: > 111 µM | Activity [4]: 50% | GI50 (HCT-116): 0.631 µM
SMILES: O=C1c2ccccc2-c2c1c1ccc(I)cc1c(=O)n2C[C@H](O)CO
GI50 (UACC-62): 2.14 µM | GI50 (SN12C): 4.27 µM | GI50 [2]: 3.02 µM | growth at 10 µM [5]: 39.7%

From ChEMBL document CHEMBL3580647, “Discovery of potent indenoisoquinoline topoisomerase I poisons lacking the 3-nitro toxicophore” (J Med Chem, 2015)
